High-throughput results from PubChem BioAssay.
STAT1 act: activators of IFN-gamma induced STAT1 signaling; NIH 3T3 STAT1-luciferase reporter, luminescence; 100% = IFN-gamma alone, no compound; activation (% of control), % at 5.5 µM; 200,000 compounds, 2.6% hits;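 active = activation above the screen-wide mean activation plus 3 SD, cut at about 130% in these data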;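 also: raw ratio to IFN-gamma control signal so 100% means no change and 0% no light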
STAT3 inh: inhibitors of IL-6 induced STAT3 signaling; inhibition, % at 5.5 µM; U3A cells, IL-6 STAT3-luciferase reporter, luminescence; host cell line lacks STAT1; 190,000 compounds, 0.89% hits;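 active = inhibition above the mean inhibition across all screened compounds plus 3 SD, cut at about 44% in these data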;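 also: 0% = DMSO only wells and 100% = 100 µM nifuroxazide control wells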
STAT3 act: activators of IL-6 induced STAT3 signaling. U3A cells, IL-6 STAT3-luciferase reporter, luminescence; 100% = signal with IL-6 EC80 alone. activation (% of control), % at 5.6 µM. 190,000 compounds, 0.91% hits. AID 871;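 active = activation above the screen-wide mean of compound activation plus 3 SD, cut at about 130% in these data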;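 also: 0% = background luminescence of wells with medium and substrate only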
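Material: STAT1-lacking human U3A cells, STAT3 luciferase reporter | Benchmarks: IL-6-only wells as 100% reference | Probe or stimulus: IL-6 (33 ng/mL) | Timing: Compound 1 h, then IL-6 6 h at 37 °C | Detection: Luminescence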
STAT1 blocker: STAT1 signaling inhibition. 200,000 compounds, 0.35% hits. NIH 3T3 STAT1-luciferase reporter, IFN-gamma, luminescence. inhibition, % at 5.5 µM;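 active = inhibition above a set limit, the mean inhibition across all tested compounds plus 3 SD, cut at about 34% in these data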;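 also: 0% = IFN-gamma with DMSO and 100% = IFN-gamma with 300 µM nifuroxazide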
STAT1 act conf: STAT1 activation, confirmation assay | shares compounds with STAT1 act | NIH 3T3 STAT1-luciferase reporter, IFN-gamma potentiation, luminescence; 100% = IFN-gamma EC80 alone, no compound | activation (% of control), % at 5.7 µM | 1,200 compounds, 97% hits | AID 1262;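 active = activation above a set limit carried over from the earlier primary STAT1 screen, cut at about 140% in these data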;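 also: simple ratio to median IFN-gamma plus DMSO wells so 0% means no light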
NFkB act: NF-kappaB activation in STAT1 activator counter-screen | shares compounds with STAT1 act | HEK293T NF-kB luciferase reporter, TNF-alpha stimulated, luminescence; 100% = TNF-alpha with vehicle only | activation (% of control), % at 5.7 µM | 1,200 compounds, 43% hits | AID 1306;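 active = activation above the mean of solvent-only control wells plus 3 SD, set per campaign, cut at about 130% in these data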;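 also: TNF-alpha given at a submaximal dose yielding about 80% of full reporter signal; values are well signal over median control so 100% means no change and 0% no light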
STAT3 act 2: human STAT3 activation in STAT1 activator counter-screen | shares compounds with STAT1 act | U3A cells STAT3-luciferase reporter, IL-6, luminescence; cells lack STAT1; 100 = IL-6 alone, no compound effect | activation (% of control), % at 5.7 µM | 1,200 compounds, 46% hits | AID 1316;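 active = activation above the solvent-only control well mean plus 3 SD, set per plate batch, cut at about 110% in these data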;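 also: 0% = no luminescence and 100% = median IL-6 plus DMSO wells; higher means more STAT3 reporter activation so hits are non-selective activators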
An asterisk follows results filed as active; / = no result shown. Rows were chosen to be rich in hits. Some 4.3% of all compounds tested hit in one or more screens of this group.

SMILES	STAT1 act	STAT3 inh	STAT3 act	STAT1 blocker	STAT1 act conf	NFkB act	STAT3 act 2
Cc1ccc(/C=C(\NC(=O)c2ccc(C)cc2)C(=O)NCCCn2ccnc2)cc1	103	-4	104	-5	/	/	/
Cc1cc(C)n(-c2ccc(C(=O)Nc3nc4ccccc4s3)cc2)n1	174*	6	100	-80	225*	141*	105
C/C(=N\NC(=O)c1ccc(Br)cc1)c1cccc(NC(=O)c2cccnc2)c1	110	7	103	-13	/	/	/
Cc1ccc(NC(=O)C2OCCc3ccccc32)cc1 (stereo unspecified)	111	7	98	-12	/	/	/
Cc1ccc(N=C/C(C(=O)C(F)(F)F)=C(\O)c2ccco2)cc1Cl	183*	2	100	-92	221*	125	144*
CCC/C=N/Nc1nc2ccccc2s1	163*	-5	112	-71	225*	143*	127*
Cc1ccsc1/C=N/Nc1nc2ccccc2[nH]1	153*	-1	103	-59	193*	132	107
Nc1nn(-c2ccccc2)c(N)c1N=Nc1ccc2c(c1)OCO2	178*	3	99	-85	253*	135*	112*
O=C(CCc1nc2ccccc2[nH]1)NCc1ccc2c(c1)OCO2	98	0	100	3	/	/	/
CCOC(=O)CC(=O)CSc1ncnc2c1nnn2-c1ccc(OC)cc1	104	16	94	-6	/	/	/
N#C/C(=N\Nc1ccccc1)C(=N)N1CCOCC1	111	-2	105	-12	/	/	/
O/N=C/c1ccc(OCc2ccccc2)c(Br)c1	162*	-7	108	-70	188*	132	123*
Cc1ccn2c(c1)nc(=S)n2C(=O)c1ccccc1	283*	-11	113	-202	518*	185*	138*
Cc1cc(NC(=O)NC(C(F)(F)F)C(F)(F)F)no1	104	3	102	-6	/	/	/
O=C(NCc1ccco1)C1CCN(c2ccc(S(=O)(=O)N3CCOCC3)cc2[N+](=O)[O-])CC1	96	-6	107	4	/	/	/
NC(=O)C(=O)NCCCN1CCOCC1	108	-6	106	-9	/	/	/
CC(/C=N/Nc1nc2ccccc2[nH]1)=C\c1ccccc1	192*	14	84	-101	246*	139*	114*
O/N=C/c1ccc(OCc2ccccc2)c(Cl)c1	162*	-9	109	-68	203*	134*	119*
Cc1ccc(Nc2nc3ccccc3s2)c(C)c1	182*	26	78	-93	220*	109	98
COC(=O)c1ccccc1NC(=O)Nc1ccc(Br)cn1	108	12	92	-8	/	/	/
N/C(=N\OC(=O)c1ccc2c(c1)OCO2)c1cccc([N+](=O)[O-])c1	153*	-4	106	-61	198*	126	118*
CSc1nncn1/N=C/c1ccc([N+](=O)[O-])cc1	98	-5	111	1	/	/	/
Cc1cccnc1NC(=S)Nc1ccc(Br)cc1Cl	154*	2	102	-64	198*	143*	105
COc1ccc(N2CCN(CC(=O)Nc3nc4c(s3)CC(C)CC4)CC2)cc1 (stereo unspecified)	102	14	94	-2	/	/	/
CN1CCc2c(sc3c2C(=O)NC(c2ccco2)N3)C1 (stereo unspecified)	102	1	103	-3	/	/	/
SMILES	STAT1 act	STAT3 inh	STAT3 act	STAT1 blocker	STAT1 act conf	NFkB act	STAT3 act 2
c1ccc(OCc2cc(-c3ccccc3)no2)cc1	152*	12	90	-54	169*	131	99
COc1ccc(CCNC(=O)C(=O)NCc2ccc(Cl)cc2)cc1OC	94	0	102	6	/	/	/
O=C(CSCc1cccc(Br)c1)NC1CC1	96	1	100	5	/	/	/
COc1ccc2nc(NC(=O)c3ccccc3-c3ccccc3C(=O)O)sc2c1	106	6	97	-8	/	/	/
Cc1ccc(NC(=O)Nc2ccc(Cl)cn2)cc1	172*	18	94	-80	171*	130	99
Cc1ccccc1CSc1nc(C(C)(C)C)cc(=O)[nH]1	99	9	100	1	/	/	/
Cc1cccnc1NC(=O)c1cc2ccccc2oc1=O	156*	4	97	-59	191*	117	117*
CN(C)/C=C(\C=O)c1ccc(Cl)cc1Cl	96	7	97	4	/	/	/
S=c1[nH]nc(-c2cccc(Cl)c2)n1CCN1CCCCC1	102	6	99	-2	/	/	/
COc1cc(NC(=O)Cc2c(C(=O)O)n(C)c3ccccc23)cc(OC)c1OC	96	17	88	4	/	/	/
Cc1ccc(/C=C2/CCc3c([nH]c4ccccc34)C2=O)cc1	161*	12	98	-68	188*	141*	114*
Cc1ccccc1CSc1ncc(C#N)c(N)n1	166*	10	92	-73	169*	128	110
O=C(CSc1nnc(Cc2ccccc2)n1-c1cccc(Cl)c1)NNC(=O)Cc1ccccc1	95	0	99	5	/	/	/
COc1ccc(Cn2c(/C=C/c3ccccc3)nc3ccccc32)cc1	157*	-19	120	-64	196*	150*	130*
COc1ccc(N2CS(=O)CC2=O)cc1 (stereo unspecified)	106	2	108	-8	/	/	/
CC(=O)OCCCN1c2ccccc2Nc2nnc(-c3ccccc3)cc21	158*	14	92	-63	192*	127	95
S=C(N/N=C/c1ccc(Cl)c(Cl)c1)Nc1ccccc1Cl	124	17	89	-27	/	/	/
CC(=O)Nc1ccc(-c2csc(Nc3ncccn3)n2)cc1	155*	7	99	-61	168*	129	111*
Cn1c(CCc2ccccc2)n[nH]c1=S	106	3	101	-8	/	/	/
COc1cccc(CN(C)C(=O)Nc2cccc(C(F)(F)F)c2)c1OC	102	-9	103	-2	/	/	/
O=[N+]([O-])c1ccccc1-c1nc(-c2ccc(Br)o2)no1	170*	-7	106	-79	200*	132	137*
C(=C\c1ccccc1)/C=N/Nc1nc2ccccc2s1	158*	-32	130	-65	238*	141*	129*
COc1ccc(C2CC(=O)Oc3c2c(=O)n(C)c2ccccc32)c(OC)c1OC (stereo unspecified)	97	7	101	4	/	/	/
COc1ccccc1-c1nc(-c2ccc(C)nc2OC)no1	157*	10	94	-62	165*	126	103
